High-throughput results (PubChem)
aDG glyco up: activators of alpha-DG glycosylation, primary screen, uHTS, Pro5-aDG cells, AlphaScreen | activation, % at 10 µM | actives 0.22% (n = 360,000) | alpha-DG glycosylation AlphaScreen (IIH6); 0% Pro5, 100% B10-LARGE cell signal;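 active means activation of at least 8% versus controls, or a plate z-score of at least 8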;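 further: Pro5 are CHO cells carrying HIG-tagged alpha-DG that lacks glycosylation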
CSN deneddyl inh: inhibitors of CSN-mediated cullin deneddylation, primary screen, biochemical, fluorescence polarization, uHTS; Purified CSN, SCF-Nedd8-OG deneddylation; inhibition, % at 12.5 µM; actives 0.38% (n = 360,000); AID 651999, 2013;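 active means pattern-corrected inhibition above about 35%, with an unprinted fluorescence ratio check between 0.5 and 1.5, limit read from the data, passing the limit was not always enough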;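 further: 0% = enzyme with substrate and 100% = substrate without enzyme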
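Assay system: HEK293T-derived human Csn5 enzyme; quantity: 0.24 nM enzyme; medium: Tris/NaCl/DTT buffer, pH 7.5; also added: substrate SCFSkp2-Nedd8OG, 10 nM; doses: 12.5 µM compound; schedule: 90 min reaction at room temperature; signal: FP; read-out: % inhibition of substrate cleavage by Csn5; benchmarks: substrate-only high control, full reaction low control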
Rev-erbA mod: modulators of Rev-erb alpha DNA binding, primary screen, biochemical, FITC-DNA, fluorescence polarization, uHTS. actives 0.79% (n = 370,000). Rev-erbα–FITC-DNA binding, 90 min. activity, % at 10 µM;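 active means activity above about 14%, limit read from the data; passing the limit was not always enough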;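 further: 0% = DMSO wells with 35 nM protein and 100% = DMSO wells with 750 nM protein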
Target sequence (P20393 whole entry, looked up): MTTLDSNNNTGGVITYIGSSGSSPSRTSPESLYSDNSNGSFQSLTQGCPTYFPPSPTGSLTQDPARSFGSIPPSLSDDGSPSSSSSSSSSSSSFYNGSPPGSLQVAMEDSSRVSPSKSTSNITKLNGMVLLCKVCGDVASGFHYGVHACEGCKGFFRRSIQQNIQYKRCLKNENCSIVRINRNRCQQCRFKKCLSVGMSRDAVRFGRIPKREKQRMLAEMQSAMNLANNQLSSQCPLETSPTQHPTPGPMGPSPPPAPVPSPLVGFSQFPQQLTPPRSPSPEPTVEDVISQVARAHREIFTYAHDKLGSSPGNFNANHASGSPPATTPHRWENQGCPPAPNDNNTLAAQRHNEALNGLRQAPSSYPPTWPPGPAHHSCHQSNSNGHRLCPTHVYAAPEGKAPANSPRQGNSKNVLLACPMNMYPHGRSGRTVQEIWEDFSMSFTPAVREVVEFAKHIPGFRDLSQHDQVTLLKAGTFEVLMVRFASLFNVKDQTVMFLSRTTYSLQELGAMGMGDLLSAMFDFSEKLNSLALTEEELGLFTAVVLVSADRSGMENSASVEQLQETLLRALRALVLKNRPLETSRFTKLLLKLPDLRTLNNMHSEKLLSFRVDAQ
HNF4A DNA FP: change in binding of human HNF4A to DNA, primary screen, biochemical, fluorescence polarization, FITC-DNA. 1 h. activity change, % at 10 µM. actives 0.3% (n = 360,000); in the data active means activity change above about 30%, passing the limit was not always enough
The depositor's hits bear a star. This is a sample that favours compounds with a hit; in the whole collection about 1.5% have one here.

What do the screens show for `COc1ccc(-c2cc(-c3nnc(SCC(=O)Nc4ccccc4-c4ccccc4)n3N)[nH]n2)cc1`?
Rev-erbA mod: -4.9

What do the screens show for `CNC(=O)c1c(NC(=O)c2ccc(S(=O)(=O)N3CCCc4ccccc43)cc2)sc2c1CCN(C)C2`?
aDG glyco up: 2.5; CSN deneddyl inh: 5.1; Rev-erbA mod: -31.2; HNF4A DNA FP: 32.3*

What do the screens show for `Cc1ccc(NC(=S)Nc2cccc3cnccc23)cc1C`?
aDG glyco up: 2.6; CSN deneddyl inh: 36.9*; Rev-erbA mod: -2.3; HNF4A DNA FP: 6.3

What do the screens show for `Cc1ccc(S(=O)(=O)CCC(=O)OC(C)C(=O)N2CCc3ccccc32)cc1` (stereo not drawn)?
aDG glyco up: -0.1; CSN deneddyl inh: 40.1*; Rev-erbA mod: -1.9; HNF4A DNA FP: 4.3

Results for CC(=O)Nc1cccc(OCC(O)Cn2cnc3ccccc32)c1 (stereo not drawn) ?
aDG glyco up: 0.1; CSN deneddyl inh: 58.4*; Rev-erbA mod: -3.9; HNF4A DNA FP: -2.9

How did CCOC(=O)c1cccc(NC(=O)CN(C)S(=O)(=O)c2ccco2)c1 do in these assays?
Rev-erbA mod: -0.8

What do the screens show for `CCOC(=O)c1sc(N)c(C#N)c1COC(=O)CNC(=O)c1ccccc1`?
aDG glyco up: 0.0; CSN deneddyl inh: 40.9*; Rev-erbA mod: -5.8; HNF4A DNA FP: 73.9*

How did CCOc1ccc(N(CC(=O)Nc2c(C)n(C)n(-c3ccccc3)c2=O)S(=O)(=O)c2cccc3cccnc23)cc1 do in these assays?
Rev-erbA mod: 1.1

What do the screens show for `Cc1cc(C)n2c(NC3CCCCC3)c(CC(C)C)nc2n1`?
aDG glyco up: 0.2; CSN deneddyl inh: -0.6; Rev-erbA mod: 5.2; HNF4A DNA FP: 108.0*

Results for Oc1ccccc1-c1cc(-c2ccco2)[nH]n1 ?
aDG glyco up: -0.4; CSN deneddyl inh: 23.1; Rev-erbA mod: -3.6; HNF4A DNA FP: 4.4

Results for O=C(Cc1nc2ccccc2[nH]c1=O)c1ccccc1 ?
aDG glyco up: 1.0; CSN deneddyl inh: -3.0; Rev-erbA mod: 6.5; HNF4A DNA FP: 38.3*

How did Cc1ccc(N2C(=O)c3cccc4c(C(=O)O)ccc(c34)C2=O)cc1 do in these assays?
Rev-erbA mod: 2.2

Results for O=C(NN=Cc1c(O)ccc2ccccc12)c1ccc2c(c1)OCO2 ?
aDG glyco up: 0.8; CSN deneddyl inh: 5.8; Rev-erbA mod: -3.6; HNF4A DNA FP: 3.2

Results for CCc1ccc(C(=O)CSc2nc(N)cc(=O)[nH]2)cc1 ?
aDG glyco up: 0.2; CSN deneddyl inh: 5.0; Rev-erbA mod: 3.0; HNF4A DNA FP: 49.0*

Results for Cc1cc(/C=C2\SC(=S)NC2=O)c(C)[nH]1 ?
aDG glyco up: -0.2; CSN deneddyl inh: 92.7; Rev-erbA mod: -13.2; HNF4A DNA FP: 56.9*

What do the screens show for `C[C@H]1[C@@H](OC(=O)Nc2ccc(C(F)(F)F)cc2)CC[C@@]23CCCN2C(=O)CCC[C@@H]13`?
Rev-erbA mod: 2.8

How did COc1ccc(-c2cc(-c3ccccc3)c(C#N)c(SCC(=O)O)n2)cc1 do in these assays?
aDG glyco up: -0.2; CSN deneddyl inh: 4.7; Rev-erbA mod: 2.2; HNF4A DNA FP: 1.6

What do the screens show for `COC(=O)[C@]12C[C@H](CC(=O)NCCCN3CCCC3=O)C(=O)N(Cc3ccc(Cl)cc3Cl)C1=C[C@H](COCc1ccccc1)O[C@@H]2C`?
Rev-erbA mod: -8.7

Results for Cc1cc(C)c2nc3sc(=Cc4ccc(-c5ccccc5C(=O)O)o4)c(=O)n3c2c1 ?
aDG glyco up: -0.1; CSN deneddyl inh: 142.3*; Rev-erbA mod: -24.7; HNF4A DNA FP: 72.1

Results for O=C(Nc1nc(Cc2ccccc2)c(-c2ccccc2)n1Cc1ccccc1)c1ccccc1 ?
Rev-erbA mod: 0.9

What do the screens show for `Cc1ccc(-c2ccc(/C=C3\SC(N4CCOCC4)=NC3=O)o2)cc1`?
aDG glyco up: -0.3; CSN deneddyl inh: 12.2; Rev-erbA mod: 9.0; HNF4A DNA FP: 50.5*

Results for CCOC(=O)[C@@]12CCCC3=C1N(CCC3)C(=O)[C@H]2CC(=O)NCCC(C)C ?
Rev-erbA mod: 4.6

What do the screens show for `COc1ccc(-c2nnc3n2N=C(c2cccc([N+](=O)[O-])c2)CS3)cc1`?
Rev-erbA mod: -4.7

Results for CCOC(=O)Cc1csc(SCC(=O)Nc2nccs2)n1 ?
aDG glyco up: 0.0; CSN deneddyl inh: 0.7; Rev-erbA mod: -3.4; HNF4A DNA FP: 2.6

Results for COc1nnc(-c2ccc(N3CCCCC3)c(N)c2)c2ccccc12 ?
aDG glyco up: 0.6; CSN deneddyl inh: 110.1*; Rev-erbA mod: -1.9; HNF4A DNA FP: 5.4

Results for Cc1ccc(C)c(S(=O)(=O)Nc2ccc(O)c3ccccc23)c1 ?
aDG glyco up: 4.3*; CSN deneddyl inh: -1.0; Rev-erbA mod: 1.5; HNF4A DNA FP: 4.0

Results for O=C1c2ccc(Cl)cc2S(=O)(=O)c2cccc(C(=O)N3CCN(c4ncc(Br)cn4)CC3)c21 ?
aDG glyco up: 0.1; CSN deneddyl inh: 0.0; Rev-erbA mod: 2.8; HNF4A DNA FP: 2.5

Results for CCC(=O)Oc1ccc(C(=O)Nc2ccc3c(c2)C(=O)N(C2CCCCC2)C3=O)cc1 ?
aDG glyco up: 1.5; CSN deneddyl inh: -1.1; Rev-erbA mod: 0.9; HNF4A DNA FP: 38.7*

What do the screens show for `CN(C)c1ccc(/C=C/c2nc3ccccc3c(=O)[nH]2)cc1`?
aDG glyco up: 0.0; CSN deneddyl inh: 5.3; Rev-erbA mod: 0.8; HNF4A DNA FP: 67.4*

What do the screens show for `CCOC(=O)C1CCN(C(=O)c2c(C)oc3c2C(=O)c2ccccc2C3=O)CC1`?
aDG glyco up: 4.3*; CSN deneddyl inh: 5.0; Rev-erbA mod: 11.2; HNF4A DNA FP: 0.1

What do the screens show for `COc1ccc(OCC(=O)Nc2cc(-c3nn4c(C)nnc4s3)ccc2C)cc1`?
aDG glyco up: 0.0; CSN deneddyl inh: 11.0; Rev-erbA mod: 5.0; HNF4A DNA FP: 42.2*

What do the screens show for `COC(=O)c1cc(Cl)c(NC(=O)c2ccc(C(C)(C)C)cc2)cc1OC`?
aDG glyco up: 0.7; CSN deneddyl inh: 2.7; Rev-erbA mod: -3.6; HNF4A DNA FP: 1.1

What do the screens show for `CCCCCN1CCCCC(NC(=O)CSc2ccccc2)C1=O` (stereo not drawn)?
Rev-erbA mod: -0.1

Results for COc1cccc(OC(=O)c2cc3ccccc3oc2=O)c1 ?
aDG glyco up: -0.1; CSN deneddyl inh: -7.3; Rev-erbA mod: 2.0; HNF4A DNA FP: 0.9
